Data on 7 compounds can be found in ChEMBL document CHEMBL1144121, “Umbelliferone analogues and their potential to inhibit Benzo(a)pyrene- and hydrogen peroxide-induced mutations” (J Nat Prod, 1999).

Series [1] relates to Salmonella typhimurium. In words: Antimutagenic activity in Salmonella Typhimurium TA100 assessed as protection against benzo[a]pyrene-induced mutation at 2 ug/plate after 2 days by modified Ames test. In kind it is functional, Salmonella enterica subsp. enterica serovar Typhimurium. In short, it runs like this: (§1)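 S. typhimurium TA100 grown 15 h at 37 °C in Oxoid Nutrient Broth No. 2 with shaking to about (1-2) × 10^8 cells/mL. Culture in histidine/biotin-supplemented top agar with 5 μg benzo(a)pyrene plus 50 μL S9 and test compound. Plated on Vogel-Bonner E medium, 37 °C for 2 days. His+ revertants scored on 3 plates, averaged, and % protection taken relative to mutagen minus spontaneous revertants.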

The subject of series [2] is Salmonella typhimurium. In words: Antimutagenic activity in Salmonella Typhimurium TA100 assessed as protection against benzo[a]pyrene-induced mutation at 4 ug/plate after 2 days by modified Ames test. It is filed as functional, Salmonella enterica subsp. enterica serovar Typhimurium. In short, it runs like this:
as §1
Background: The Ames test detects mutagens through reverse mutation in bacteria.

Series [3] concerns Salmonella typhimurium. In words: Antimutagenic activity in Salmonella Typhimurium TA100 assessed as protection against benzo[a]pyrene-induced mutation at 8 ug/plate after 2 days by modified Ames test. In kind it is functional, Salmonella enterica subsp. enterica serovar Typhimurium. The note with it: at 8 µg/plate.
Series [4] concerns Salmonella typhimurium. The series is described as follows: Antimutagenic activity in Salmonella Typhimurium TA102 assessed as protection against hydrogen peroxide-induced mutation at 1 ug/plate after 2 days by modified Ames test. In kind it is functional, Salmonella enterica subsp. enterica serovar Typhimurium. An outline of the steps: (§2)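 S. typhimurium TA102 grown 15 h at 37 °C in Oxoid Nutrient Broth No. 2 with shaking to about (1-2) × 10^8 cells/mL. Culture in histidine/biotin-supplemented top agar with 100 μg hydrogen peroxide and test compound. Plated on Vogel-Bonner E medium, 37 °C for 2 days. His+ revertants scored on 3 plates, averaged, and % protection taken relative to mutagen-induced revertants minus spontaneous revertants.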

Series [5] deals with Salmonella typhimurium. The series is described as follows: Antimutagenic activity in Salmonella Typhimurium TA102 assessed as protection against hydrogen peroxide-induced mutation at 2 ug/plate after 2 days by modified Ames test. In kind it is functional, Salmonella enterica subsp. enterica serovar Typhimurium. An outline of the steps: as §2
Series [6] relates to Salmonella typhimurium. The series is described as follows: Antimutagenic activity in Salmonella Typhimurium TA102 assessed as protection against hydrogen peroxide-induced mutation at 4 ug/plate after 2 days by modified Ames test. In kind it is functional, Salmonella enterica subsp. enterica serovar Typhimurium. The note with it: at 4 µg/plate.
Series [7] deals with Salmonella typhimurium. In words: Antimutagenic activity in Salmonella Typhimurium TA100 assessed as protection against benzo[a]pyrene-induced mutation at 32 ug/plate after 2 days by modified Ames test. In kind it is functional, Salmonella enterica subsp. enterica serovar Typhimurium. The note with it: at 32 µg/plate.
Series [8] deals with Salmonella typhimurium. The series is described as follows: Antimutagenic activity in Salmonella Typhimurium TA100 assessed as protection against benzo[a]pyrene-induced mutation at 16 ug/plate after 2 days by modified Ames test. It is filed as functional, Salmonella enterica subsp. enterica serovar Typhimurium. The note with it: at 16 µg/plate.
Series [9] has as its system Salmonella typhimurium. The series is described as follows: Antimutagenic activity in Salmonella Typhimurium TA102 assessed as protection against hydrogen peroxide-induced mutation at 8 ug/plate after 2 days by modified Ames test. It is filed as functional, Salmonella enterica subsp. enterica serovar Typhimurium. The note with it: at 8 µg/plate.
The nature of series [10]: Cytotoxicity against Salmonella Typhimurium TA100 assessed as maximum non-toxic concentrations after 15 hrs by ELISA. The note with it: salmonella enterica subsp. enterica serovar typhimurium, Salmonella Typhimurium TA100 bacteria.

Regarding `COc1ccc2ccc(=O)oc2c1` [HERNIARIN], the Activity with Salmonella typhimurium [1] is on record as 21%; with Salmonella typhimurium [2] it was 28%; in the series with Salmonella typhimurium [3], 36%; with Salmonella typhimurium [4] it was 0%; with Salmonella typhimurium [5] it was 10%; with Salmonella typhimurium [6] it was 11%.

Regarding `CC(C)=CCOc1ccc2ccc(=O)oc2c1` [7-PRENYLOXYCOUMARIN], the Activity in the series on Salmonella typhimurium [1] was 19%; in the series with Salmonella typhimurium [2], 29%; in the series with Salmonella typhimurium [3] it was 36%; with Salmonella typhimurium [4], 9%; with Salmonella typhimurium [5], 14%; with Salmonella typhimurium [6], 17%.

In the case of `C#CC(C)(C)Oc1ccc2ccc(=O)oc2c1`, the Activity with Salmonella typhimurium [1] is listed as 10%; with Salmonella typhimurium [2], 15%; in the series on Salmonella typhimurium [3], 25%; in the series on Salmonella typhimurium [4], 0%; in the series with Salmonella typhimurium [5], 0%; with Salmonella typhimurium [6], 11%.

For the compound `CC1=CC[C@@H](O)C(C)(C)[C@H]1CC/C(C)=C/COc1ccc2ccc(=O)oc2c1`, the Activity in the series with Salmonella typhimurium [7] is listed as 45%.

`O=c1ccc2ccc(O)cc2o1` [UMBELLIFERONE]: the Activity with Salmonella typhimurium [2] is recorded as 10%; in the series on Salmonella typhimurium [3], 22%; in the series with Salmonella typhimurium [8] it was 39%; in the series with Salmonella typhimurium [5] it was 7%; in the series with Salmonella typhimurium [6] it was 13%; in the series with Salmonella typhimurium [9], 28%.

On to `CC1(C)C=Cc2c(ccc3ccc(=O)oc23)O1` [SESALIN], for which the Activity came to 1% with Salmonella typhimurium [2]; 8% with Salmonella typhimurium [3]; 20% in the series with Salmonella typhimurium [8]; 0% in the series with Salmonella typhimurium [5]; 8% with Salmonella typhimurium [6]; 22% in the series with Salmonella typhimurium [9].

On to `O=c1ccc2ccc(OCC3CCCCC3)cc2o1` [UMBELLIFERONECYCLOHEXYLMETHYL ETHER], for which the Activity with Salmonella typhimurium [2] was 33%; with Salmonella typhimurium [3], 44%; in the series on Salmonella typhimurium [8], 54%; in the series on Salmonella typhimurium [5], 0%; in the series on Salmonella typhimurium [6] it was 5%; in the series with Salmonella typhimurium [9] it was 39%. The MNTC at 15 h in series [10] was 16 µg/mL.
